Experimental data from ChEMBL document CHEMBL1122782, “Bulky amine analogues of ketoprofen: potent antiinflammatory agents” (J Med Chem, 1984).

Columns and labels:
Rattus norvegicus [1] = experiment: The mean increase in paw volume was compared between drug treated groups and placebo to calculate the percent inhibition in rats at 0.08 mmol/kg by carrageenan Edema Assay; 30-39; type: functional
Rattus norvegicus [2] = experiment: The percent inhibition was calculated from the average differences in hind paw volume between the adjuvant injected controls and the adjuvant-injected medicated rats at 0.08 mmol/kg; 90-99; type: functional
Rattus norvegicus [3] = experiment: The mean increase in paw volume was compared between drug treated groups and placebo to calculate the percent inhibition in rats at 0.02 mmol/kg by carrageenan Edema Assay; 0-19; type: functional
Rattus norvegicus [4] = experiment: Ulcerogenicity was measured in stomach during the 3 week adjuvant arthritis test, no of animals with ulcers out of 31 animals tested at 0.03 mM/kg (7.62 mg) was reported; type: functional
In short: (§1)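 Male Sprague-Dawley rats (200–230 g) got 0.1 mL of a 0.6% M. butyricum adjuvant suspension in heavy mineral oil into the plantar tissue of one hind paw. Oral gavage dosing started the same day and continued daily for 21 days, in 1% gum tragacanth or corn oil-water emulsion. At the end, rats were killed and the small intestine and stomach were examined for ulcers, reported as animals with ulcers over animals tested.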

Rattus norvegicus [5] = experiment: Antiinflammatory efficacy is measured by the weight gain in rats during the 3 week adjuvant arthritis test at 0.002 mM/kg (0.51 mg); type: functional
In short: (§2)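 Rats were adjuvant-injected (M. butyricum in mineral oil, one hind paw) or given a mineral-oil placebo. They were dosed by gavage daily for 21 days from the injection day, with vehicle only for both control groups, then weighed at the end. Weight gain % = (treated − adjuvant control)/(negative control − adjuvant control) × 100.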

Rattus norvegicus [6] = experiment: Ulcerogenicity was measured in intestine during the 3 week adjuvant arthritis test, no of animals with ulcers out of animals tested at 0.06 mM/kg (15.2 mg) was reported; toxic; type: functional, organism-based; in short: as §1
Rattus norvegicus [7] = experiment: Ulcerogenicity was measured in intestine during the 3 week adjuvant arthritis test, no of animals with ulcers out of 24 animals tested at 0.009 mM/kg (2.29 mg) was reported; type: functional; in short: as §1
Rattus norvegicus [8] = experiment: The mean increase in paw volume was compared between drug treated groups and placebo to calculate the percent inhibition in rats at 0.02 mmol/kg by carrageenan Edema Assay; 60-69; type: functional
Rattus norvegicus [9] = experiment: Potency relative to phenylbutazone at 0.006 mM/kg; type: functional
In short: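 21-day adjuvant arthritis in male Sprague-Dawley rats (0.6% M. butyricum in mineral oil, intraplantar), with daily oral gavage from the day of adjuvant injection. Total hind-paw volume was measured by mercury displacement and percent inhibition calculated against adjuvant controls. The ED50 for 50% inhibition of paw volume was expressed relative to phenylbutazone, with 95% confidence limits.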

Rattus norvegicus [10] = experiment: Antiinflammatory efficacy is measured by the percent inhibition of paw volume during the 3 week adjuvant arthritis test at 0.009 mM/kg (2.29 mg); type: functional
In short: (§3)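 Male Sprague-Dawley rats (200–230 g) were used in groups of eight. Each received 0.1 mL of 0.6% M. butyricum in heavy mineral oil into the plantar tissue of one hind paw. Daily oral gavage in 1% gum tragacanth or corn oil-water emulsion began on the injection day and ran 21 days. Total hind paw volume was measured by mercury displacement, and inhibition was taken versus vehicle-treated adjuvant controls.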

Rattus norvegicus [11] = experiment: Ulcerogenicity was measured in stomach during the 3 week adjuvant arthritis test, no of animals with ulcers out of 24 animals tested at 0.009 mM/kg (2.29 mg) was reported; type: functional; in short: as §1
Rattus norvegicus [12] = experiment: Antiinflammatory efficacy is measured by the weight gain in rats during the 3 week adjuvant arthritis test at 0.006 mM/kg (0.152 mg); type: functional; in short: as §2
Rattus norvegicus [13] = experiment: The percent inhibition was calculated from the average differences in hind paw volume between the adjuvant injected controls and the adjuvant-injected medicated rats at 0.08 mmol/kg; 0.009-82; type: functional; details: read-out: Inhibition
Rattus norvegicus [14] = organism: Rattus norvegicus; experiment: Compound was evaluated for highest non-ulcerogenic dose (less than 50% ulcer incidence); type: functional; details: read-out: ED50
In short: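 Taken from the 21-day adjuvant arthritis test in male Sprague-Dawley rats dosed orally each day from the day of adjuvant injection. Small intestines and stomachs were examined for ulceration at the end. The value is the highest dose giving less than 50% ulcer incidence.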

Rattus norvegicus [15] = experiment: Ulcerogenicity was measured in stomach during the 3 week adjuvant arthritis test, no of animals with ulcers out of 4 animals tested at 0.002 mM/kg (0.51 mg) was reported; type: functional; in short: as §1
Rattus norvegicus [16] = experiment: Ulcerogenicity was measured in intestine during the 3 week adjuvant arthritis test, no of animals with ulcers out of 31 animals tested at 0.03 mM/kg (7.62 mg) was reported; type: functional; in short: as §1
Rattus norvegicus [17] = experiment: Ulcerogenicity was measured in intestine during the 3 week adjuvant arthritis test, no of animals with ulcers out of 4 animals tested at 0.002 mM/kg (0.51 mg) was reported; type: functional; in short: as §1
Rattus norvegicus [18] = experiment: Antiinflammatory efficacy is measured by the percent inhibition of paw volume during the 3 week adjuvant arthritis test at 0.006 mM/kg ([…]); type: functional; in short: as §3
Rattus norvegicus [19] = experiment: Antiinflammatory efficacy is measured by the weight gain in rats during the 3 week adjuvant arthritis test at 0.009 mM/kg (2.29 mg); type: functional; in short: as §2
Rattus norvegicus [20] = experiment: Antiinflammatory efficacy is measured by the percent inhibition of paw volume during the 3 week adjuvant arthritis test at 0.002 mM/kg (0.51 mg); type: functional; in short: as §3
Rattus norvegicus [21] = experiment: The mean increase in paw volume was compared between drug treated groups and placebo to calculate the percent inhibition in rats at 0.02 mmol/kg by carrageenan Edema Assay; 30-39; type: functional; details: Rattus norvegicus
Rattus norvegicus [22] = experiment: The percent inhibition was calculated from the average differences in hind paw volume between the adjuvant injected controls and the adjuvant-injected medicated rats at 0.08 mmol/kg; 70-79; type: functional
Rattus norvegicus [23] = experiment: The mean increase in paw volume was compared between drug treated groups and placebo to calculate the percent inhibition in rats at 0.08 mmol/kg by carrageenan Edema Assay; 40-49; type: functional
Rattus norvegicus [24] = experiment: The mean increase in paw volume was compared between drug treated groups and placebo to calculate the percent inhibition in rats at 0.02 mmol/kg by carrageenan Edema Assay; 20-29; type: functional
Rattus norvegicus [25] = experiment: The percent inhibition was calculated from the average differences in hind paw volume between the adjuvant injected controls and the adjuvant-injected medicated rats at 0.08 mmol/kg; 40-49; type: functional

## CC(CN1CCCCC1CCC1CCCCC1)c1cccc(C(=O)c2ccccc2)c1 (stereo not drawn)
Rattus norvegicus [1]
  inhibition in vivo at 80 µmol/kg: 30%
Rattus norvegicus [2]
  inhibition in vivo at 80 µmol/kg: 90%

## CC(CN1CCCCC1CCCC1CCCCC1)c1cccc(C(=O)c2ccccc2)c1 (stereo not drawn)
Rattus norvegicus [1]
  inhibition in vivo at 80 µmol/kg: 30%

## CC(CN1CCCCC1CC1CCCCC1)c1cccc(C(O)c2cccc(Cl)c2)c1 (stereo not drawn)
Rattus norvegicus [3]
  inhibition in vivo at 20 µmol/kg: 0%

## O/N=C(/c1ccccc1)c1cccc(CCN2CCOCC2)c1
Rattus norvegicus [3]
  inhibition in vivo at 20 µmol/kg: 0%

## CC(CN1CCCCC1C1CCCCC1)c1cccc(C(=O)c2ccccc2)c1 (stereo not drawn)
Rattus norvegicus [1]
  inhibition in vivo at 80 µmol/kg: 30%
Rattus norvegicus [2]
  inhibition in vivo at 80 µmol/kg: 90%

## CC(C(=O)O)c1cccc(C(=O)c2ccccc2)c1 (stereo not drawn) [KETOPROFEN]
Rattus norvegicus [4]
  Ulcerogenic index: 3
Rattus norvegicus [5]
  Weight gain: 35%
Rattus norvegicus [6]
  Ulcerogenic index: Toxic
Rattus norvegicus [7]
  Ulcerogenic index: 4
Rattus norvegicus [8]
  inhibition in vivo at 20 µmol/kg: 60%
Rattus norvegicus [9]
  Relative potency: 32.4%
Rattus norvegicus [10]
  Inhibition: 82%
Rattus norvegicus [11]
  Ulcerogenic index: 6
Rattus norvegicus [12]
  Weight gain: 21%
Rattus norvegicus [13]
  inhibition in vivo at 80 µmol/kg: 82%
Rattus norvegicus [14]
  highest non-ulcerogenic dose: 1 µmol/kg
Rattus norvegicus [15]
  Ulcerogenic index: 0
Rattus norvegicus [16]
  Ulcerogenic index: 22
Rattus norvegicus [17]
  Ulcerogenic index: 0
Rattus norvegicus [18]
  Inhibition: 31%
Rattus norvegicus [19]
  Weight gain: 79%
Rattus norvegicus [20]
  Inhibition: 68%

## CC(CN1CCCCC1CCCC1CCCCC1)c1cccc(C(O)c2ccccc2)c1 (stereo not drawn)
Rattus norvegicus [21]
  inhibition in vivo at 20 µmol/kg: 30%

## CC(CN1CCCCC1CC1CCCCC1)c1cccc(C(=O)c2ccccc2Cl)c1 (stereo not drawn)
Rattus norvegicus [21]
  inhibition in vivo at 20 µmol/kg: 30%
Rattus norvegicus [22]
  inhibition in vivo at 80 µmol/kg: 70%

## NC(c1ccccc1)c1cccc(CCN2CCOCC2)c1 (stereo not drawn)
Rattus norvegicus [3]
  inhibition in vivo at 20 µmol/kg: 0%

## CC(CN1CCCCC1CC1CCCCC1)c1cccc(C(O)c2c(Cl)cccc2Cl)c1 (stereo not drawn)
Rattus norvegicus [3]
  inhibition in vivo at 20 µmol/kg: 0%

## CC(CN1CCOCC1)c1cccc(C(N)c2ccccc2)c1 (stereo not drawn)
Rattus norvegicus [22]
  inhibition in vivo at 80 µmol/kg: 70%
Rattus norvegicus [23]
  inhibition in vivo at 80 µmol/kg: 40%

## CC(CN1CCCCC1CC1CCCCC1)c1cccc(Cc2ccccc2)c1 (stereo not drawn)
Rattus norvegicus [2]
  inhibition in vivo at 80 µmol/kg: 90%
Rattus norvegicus [24]
  inhibition in vivo at 20 µmol/kg: 20%

## CC(CN1CCCC1CC1CCCCC1)c1cccc(C(=O)c2ccccc2)c1 (stereo not drawn)
Rattus norvegicus [22]
  inhibition in vivo at 80 µmol/kg: 70%
Rattus norvegicus [23]
  inhibition in vivo at 80 µmol/kg: 40%

## CN(C)CCCNCCc1cccc(C(=O)c2ccccc2)c1
Rattus norvegicus [1]
  inhibition in vivo at 80 µmol/kg: 30%
Rattus norvegicus [25]
  inhibition in vivo at 80 µmol/kg: 40%

## Cc1ccc(C(=O)c2cccc(C(C)CN3CCCCC3CC3CCCCC3)c2)cc1 (stereo not drawn)
Rattus norvegicus [3]
  inhibition in vivo at 20 µmol/kg: 0%
